Experimental data: PMC8131326 (The Journal of Biological Chemistry, 2021)

Legend:
[1] = test system: carrageenan-induced paw edema in mice; test: Carrageenan-induced paw edema assay; assay type: in vivo, Kunming mice; conditions: FS48 1.5 mg/kg
Procedure, shortened: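 Male and female Kunming mice, randomized into four groups of six. Test compound (1.5 mg/kg), saline or aspirin (5 mg/kg) given i.p. 1 h before intraplantar 1% carrageenan in saline (50 μl) into the right hind paw. Paw volume to the ankle measured by plethysmometer before injection and at 2–24 h; swelling taken as Δvolume. In a second set, paws were excised at 4 h for histology, cytokine and MPO assays. Mean ± SEM, n = 6.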

[2] = test system: Kv current of LPS-activated Raw 264.7 cells; test: Kv currents of LPS-activated Raw 264.7 macrophages; assay type: cell-based, murine
Procedure, shortened: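 Raw 264.7 cells in DMEM/10% FBS at 37 °C, 5% CO2, LPS-activated. Whole-cell patch clamp at room temperature, held at −70 mV for 4 min to equilibrate, filtered at 2 kHz and digitized at 20 kHz, 80% series-resistance compensation. Currents compared before and after test compound or 100 nM MgTx, with amplitude taken at +40 mV. I–V curves used 150-ms steps from −50 to +40 mV, 10 mV increments, 2 s intervals. Mean ± SEM, at least four experiments.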

[3] = test system: Kv1.3 expression in Raw 264.7 cells; test: Kv1.3 channel mRNA and protein expression in LPS-activated Raw 264.7 cells; assay type: cell-based, murine; conditions: 3 μM FS48, 100 nM MgTx, 100 ng/ml LPS
Procedure, shortened: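 Raw 264.7 cells activated with 100 ng/ml LPS and exposed to test compound (3 μM) or MgTx (100 nM) for 24 h. Kv1.3 mRNA: Trizol RNA extraction, SYBR qRT-PCR (95 °C 5 min; 40 cycles of 95 °C 15 s / 60 °C 45 s), normalized to GAPDH by 2−ΔΔCT, in triplicate. Kv1.3 protein: western blot with primary antibody 1:2000 overnight at 4 °C, HRP chemiluminescence, densitometry against GAPDH, in triplicate.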

[4] = test system: NO production in Raw 264.7 cells; test: LPS-induced NO production and iNOS mRNA in Raw 264.7 cells; assay type: cell-based, murine; conditions: 100 ng/ml LPS
Procedure, shortened: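 Nitrite: 5 × 10^4 Raw 264.7 cells/well grown overnight, then given test compound (0.1–10 μM) plus 100 ng/ml LPS (E. coli O55:B5) for 24 h; supernatant assayed by Griess reagent at 540 nm. MgTx 100 nM served as positive control; cells without compound and/or LPS as negative controls; repeated four times. iNOS mRNA: 3 μM compound plus LPS for 8 h, SYBR qRT-PCR normalized to GAPDH (2−ΔΔCT), fold change versus untreated, in triplicate.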

human Kv1.1 = test: Whole-cell patch clamp, HEK 293T cells expressing Kv1.1; assay type: cell-based; conditions: 0.2 mM TEA; n = 5
Procedure, shortened: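 HEK 293T cells carrying plasmids for human Kv1.1 plus EGFP. Whole-cell patch clamp at room temperature after holding at −70 mV for 4 min, filtered at 2 kHz and digitized at 20 kHz. Currents elicited by a +10 mV depolarization were compared before and after application of the test agent.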

CC(=O)Oc1ccccc1C(=O)O [aspirin]
carrageenan-induced secretion of IL-1β, IL-6, and TNF-α in paw tissues ([1]; aspirin 5 mg/kg i.p., 4 h after carrageenan): diminished | leukocyte infiltration in paw (histological analysis) ([1]; aspirin 5 mg/kg i.p., 4 h after carrageenan, HE stain): obviously reduced | suppression of hind paw edema at 4 h versus model group ([1]; aspirin 5 mg/kg, intraperitoneally 1 h before carrageenan (1%, 50 μl), 4 h, n = 6): approximately 44.79%

MgTx: a highly specific Kv1.3 blocker, positive control (UniProtKB P40755) (TIINVKCTSPKQCLPPCKAQFGQSAGAKCMNGKCKCYPH; UniProt P40755 1-39, looked up)
Kv currents at all test voltages (−50 to +40 mV) ([2]; 1 μM FS48 or 100 nM MgTx, LPS-activated Raw 264.7 cells, n = 4): reduced markedly | reduction of amplitude of Kv current of LPS-activated macrophages ([2]; at +40 mV, 100 nM MgTx, 10 μM FS48): 59.45 ± 2.79% | Kv1.3 mRNA expression induced by LPS ([3]; real-time PCR): greatly reduced | decrease of Kv1.3 protein expression induced by LPS ([3]; 24 h, western blot normalized to GAPDH): 76.15 ± 13.81% | inhibition of LPS-induced nitrite production ([4]; 10 μM FS48, 100 nM MgTx, 24 h, Griess reagent): about 37.65% | LPS-induced increase of mRNA level of iNOS ([4]; exposure for 8 h, 3 μM FS48, qRT-PCR): evidently inhibited | effect on the second phase of carrageenan-induced paw edema ([1]; MgTx 0.4179 mg/kg, intraperitoneally 1 h before carrageenan): remarkable anti-inflammatory effects

CC[N+](CC)(CC)CC [TEA, tetraethylammonium]
reduction of Kv1.1 current by TEA (human Kv1.1): 31.81 ± 1.98%
